The list is not random: actives were taken first. Their share in the collection is about 1.5%.
T cell HTS – modulators of CD8 T cell-vesicle binding, primary screen, mouse 2C CD8+ T cells, flow cytometry; 2C CD8+ T cell-vesicle binding; stronger effect = lower value; 330,000 tested, 0.068% active; response (vesicle binding), % at 7 µM;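 active = response, share of CD8 T cells binding vesicles, and their 90th percentile fluorescence all below set limits, cut at about 80% in these data, passing the limit was not always enough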;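 also: values below 100% mean blocked vesicle binding to the CD8+ T cells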
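material = purified 2C TCR transgenic mouse naive CD8+ T cells | controls = Unloaded micro-vesicles (low), QL9 vesicles with 0.7% DMSO (high) | detection = cytometric PE anti-B7-1 and Alexa647 anti-CD8 signals after 1% paraformaldehyde fixation | incubation = binding step 1.5 h, 37 °C, antibody labelling 20 min, ice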
CHT allo act – CHT positive allosteric modulators, primary screen, cell-based, membrane potential dye, choline EC20; B-score at 10 µM; 310,000 tested, 0.49% active; AID 488977, 2010; High affinity choline transporter 1 (Homo sapiens), Q9GZV3; CHT-expressing cells; stronger effect = higher value; LV-AA mutant CHT in HEK293 cells;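 active = initial fluorescence not abnormally high and integrated response B-score, plate-corrected, over 3 SD above library mean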
VLA-4 inh – inhibition in human VLA-4 binding assay, primary screen, VLA-4 allosteric modulator project, MLPCN library, flow cytometry, VLA-4 expressing cells; inhibition, % (about 7 µM as worked out from the volumes in the protocol); 330,000 tested, 0.2% active; AID 2557, 2010; ligand binding flow cytometry; in the data active = inhibition above about 50%
CHT block – inhibitors of human choline transporter CHT | High affinity choline transporter 1 (Homo sapiens), Q9GZV3 | CHT-expressing cells, membrane potential dye, choline response; stronger effect = lower value | B-score at 10 µM | 310,000 tested, 0.86% active | AID 488975, 2010;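 active = B-score over 3 SD under the library average, and starting fluorescence ratio not unusually high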;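 also: choline stimulus applied at its EC90 after an EC20 pre-addition; B-score computed on integrated fluorescence ratio after choline addition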
CHT block conf – CHT inhibitors, confirmation, cell-based, membrane potential dye, duplicate. shares compounds with CHT block. CHT-expressing cells, choline membrane potential dye; LV-to-AA substituted CHT, HEK293 cells. CHT activity remaining % of control (stronger effect = lower value), % at 10 µM. 2,400 tested, 70% active. AID 493221, 2011;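 active = choline transporter activity left, mean of duplicates at 10 µM, below buffer-only control mean minus 3 SD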;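 also: depolarization triggered by choline at its EC90 following an EC20 pre-addition; 0% = hemicholinium-3 full block and 100% = buffer-only control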
HEK293 MPD ctr – membrane potential effects in parental HEK293, counter-screen for CHT inhibitor project, cell-based, membrane potential dye; shares compounds with CHT block; choline response; active = decrease or increase beyond buffer ±3SD; membrane potential ratio readout (active if shifted either direction beyond buffer ±3SD; no single direction) at 10 µM; 2,400 tested, 4% active;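 also: parental cells lack the transporter so any hit is non-specific; ratio is peak minus trough fluorescence over baseline after EC90 choline challenge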
* = called active by the depositor.

For O=C(Nc1cccc(C(=O)N2CCCCC2)c1)c1ccccc1Br the results were T cell HTS 226.4, CHT allo act inactive, VLA-4 inh 3.5, CHT block -5.19*, CHT block conf 24.6%* and HEK293 MPD ctr inactive.
For CN1c2ccccc2C(O)=C(C(=S)Nc2ccc(F)c(Cl)c2)S1(=O)=O the results were T cell HTS 372.2, CHT allo act inactive, VLA-4 inh 3.5, CHT block -6.37*, CHT block conf 48.2%* and HEK293 MPD ctr inactive.
Screening CCCCN(CCCC)CCNC(=O)c1cn(C)c2ccc(S(=O)(=O)N(C)C3CCCCC3)cc2c1=O returned T cell HTS 357.9, CHT allo act inactive, VLA-4 inh 15.4, CHT block -6.93*, CHT block conf 31.9%* and HEK293 MPD ctr inactive.
`CC(C)(C)c1ccc(C(=O)NCC(=O)OCC(=O)N2CCCC2)cc1` gave T cell HTS 244.9 and VLA-4 inh 5.2.
`Cc1ccc2c(c1)[C@@H]1[C@H](CO2)[C@H](c2ccccc2)[C@]2(C)C(=O)N[C@H](C)C(=O)N12` gave T cell HTS 873.7 and VLA-4 inh -6.3.
Screening COc1ccc(C(=O)C2CCCN(Cc3c(F)ccc(F)c3F)C2)c(OC)c1 (centres undefined) returned T cell HTS 173.6, CHT allo act inactive, VLA-4 inh -3.2 and CHT block inactive.
For O=C(NCCCn1ccnc1)C(=O)NCC(c1ccco1)N1CCN(c2ccccc2)CC1 (centres undefined) the results were T cell HTS 286.6, CHT allo act inactive, VLA-4 inh 3.7 and CHT block inactive.
CCN(CC)S(=O)(=O)c1ccc(OC)c(NC(=S)Nc2ccc(C)c(C)c2)c1 was read as T cell HTS 326.9, CHT allo act inactive, VLA-4 inh 17.4, CHT block -6.02*, CHT block conf 52.8%* and HEK293 MPD ctr inactive.
CCc1cccc(C)c1NC(=O)c1ccc(CN2CCc3ccccc3C2)cc1 was read as T cell HTS inactive, CHT allo act inactive, VLA-4 inh -0.6, CHT block -5.44*, CHT block conf 70.8%* and HEK293 MPD ctr inactive.
Screening COc1ccccc1C1/C(=C(\O)c2ccc3c(c2)OCCO3)C(=O)C(=O)N1CCCn1ccnc1 (centres undefined) returned T cell HTS 280.0, CHT allo act inactive, VLA-4 inh -7.3 and CHT block inactive.
For Cc1ccc(NC(=O)c2ccccc2NS(=O)(=O)c2ccc(Cl)s2)cc1S(=O)(=O)N1CCOCC1 the results were T cell HTS 122.3, CHT allo act inactive, VLA-4 inh 19.0, CHT block -11.5*, CHT block conf 39.7%* and HEK293 MPD ctr inactive.
Screening CCOC(=O)Cc1csc(NS(=O)(=O)c2ccc3c4c(cccc24)C(=O)N3CC)n1 returned T cell HTS 217.8, CHT allo act inactive, VLA-4 inh 39.7, CHT block -4.98*, CHT block conf 46.2%* and HEK293 MPD ctr inactive.
For Oc1c(Br)cc(Br)cc1C=Nc1ccc2c(c1)OCO2 the results were T cell HTS 286.2, CHT allo act inactive, VLA-4 inh -11.9, CHT block -6.35*, CHT block conf inactive and HEK293 MPD ctr inactive.
For O=C(COC(=O)C12CC3CC(CC(Br)(C3)C1)C2)Nc1c(F)cccc1F the results were T cell HTS 165.5 and VLA-4 inh -10.8.
Cc1cc(C)nc(SCc2cc(=O)c(OC(=O)c3ccco3)co2)n1 was read as T cell HTS 240.8, CHT allo act inactive, VLA-4 inh -18.4, CHT block -6.06*, CHT block conf 16.6%* and HEK293 MPD ctr inactive.
Screening CCn1cc(C(=O)N2CCN(Cc3ccc4c(c3)OCO4)CC2)c(=O)c2ccc(C)nc21 returned T cell HTS 215.2, CHT allo act inactive, VLA-4 inh 2.6 and CHT block inactive.
Screening NC(=O)CC(NC(=O)c1ccc(Br)cc1)c1ccc(N2CCCCCC2)c([N+](=O)[O-])c1 (centres undefined) returned T cell HTS 370.6, CHT allo act inactive, VLA-4 inh 14.9, CHT block -7.74*, CHT block conf 58.6%* and HEK293 MPD ctr inactive.
